Source: PubChem BioAssay (several laboratories)
A selection: hits, their analogues and other compounds. The true share with any hit is near 5.1%.
APP 5'UTR act – activators of APP 5'UTR luciferase reporter, primary screen, SH-SY5Y cells. AID 1276, 2008. actives 1% (n = 190,000). SH-SY5Y APP 5'UTR luciferase reporter, luminescence; zero percent = DMSO vehicle wells. activation, % at 2 µM;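 active = activation above a set limit, based on mean plus 3 SD of controls, cut at about 140% in these data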
STAT1 blocker – STAT1 signaling inhibitors, primary screen, cell-based, HTS, luciferase reporter; NIH 3T3 STAT1-luciferase reporter, IFN-gamma, luminescence; inhibition, % at 5.5 µM; actives 0.35% (n = 200,000);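 active = inhibition above a set limit, the mean inhibition across all tested compounds plus 3 SD, cut at about 34% in these data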
STAT3 blocker – IL-6 driven STAT3 reporter inhibitors, primary screen, U3A cells, luciferase, luminescence, MLSCN library | inhibition, % at 5.5 µM | IL-6 STAT3-luciferase reporter; host cell line lacks STAT1 | actives 0.89% (n = 190,000);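 active = inhibition above the mean inhibition across all screened compounds plus 3 SD, cut at about 44% in these data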
STAT1 act – STAT1 signaling activators, primary screen, cell-based, HTS, luciferase reporter; NIH 3T3 STAT1-luciferase reporter, IFN-gamma, luminescence; 100% = IFN-gamma alone, no compound; activation (% of control), % at 5.5 µM; actives 2.6% (n = 200,000);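 active = activation above the screen-wide mean activation plus 3 SD, cut at about 130% in these data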
NF-kB neuron act – activators of NF-kB expression in neurons, primary screen, cell-based, HTS. actives 1.6% (n = 190,000). human neuronal cells, NF-kB reporter expression; stronger effect = higher value. fold change at 12.5 µM; in the data active = fold change above about 3.3
STAT3 activator – IL-6 driven STAT3 reporter potentiators, primary screen, U3A cells, luciferase, luminescence, MLSCN library; actives 0.91% (n = 190,000); activation (% of control), % at 5.6 µM; IL-6 STAT3-luciferase reporter; 100% = signal with IL-6 EC80 alone; AID 871, 2007;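 active = activation above the screen-wide mean of compound activation plus 3 SD, cut at about 130% in these data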
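Material: STAT3-luciferase reporter U3A cells. Controls: IL-6-treated wells, 100% activation. Read-out: % activation versus median of IL-6-stimulated wells. Probe or stimulus: IL-6 stimulus at 33 ng/mL final. Timing: compound 1 h, then IL-6 6 h at 37 °C. Signal: reporter luminescence signal.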
Large screens that a line does not name were inactive.

O=C(/C=C/c1cccs1)N1CCCCC1	STAT1 act 130
O=c1c2c3c(sc2ncn1/N=C/c1ccc([N+](=O)[O-])o1)CCCC3	NF-kB neuron act 4
Cc1ccc(C(=O)CC2(O)C(=O)N(C)c3ccccc32)s1 (stereo not given)	none
O=C1NC(=S)SC1=C1CCCC1	none
Cc1cc(OCC(=O)Nc2nnc(C3CC3)s2)ccc1[N+](=O)[O-]	none
COC(=O)c1ccc(CC(=O)c2nc3ccccc3s2)cc1	none
O=C(c1ccc(Br)o1)N1CCN(c2ccc3nnc(-c4ccc(F)cc4)n3n2)CC1	none
CSc1nc2ccc3nc(NC(=O)c4ccccc4)sc3c2s1	STAT1 act 139.2
COc1ccccc1NC(=O)/C=C/c1ccc2c(c1)OCO2	STAT1 act 134
O=C(/C=C/c1ccccc1Cl)Nc1ccc(Cl)cn1	none (no result: NF-kB neuron act)
CN=c1scc(-c2ccccc2F)n1/N=C/c1ccc(O)c(O)c1O	STAT1 blocker 87, STAT3 blocker 50
Cc1sc(NC(=O)/C=C/c2ccc(C(C)C)cc2)c(C#N)c1C	none
Clc1ccccc1/C=N/NC1=Nc2cccc3cccc1c23	APP 5'UTR act 171.0, STAT1 act 180.2, STAT3 activator 159.4
O=C(Nc1ccc2c(c1)OCO2)c1cccc(Cl)c1	STAT1 act 129
O=C(Nc1nccs1)Oc1ccccc1	none
C/C(=N\NC(=O)c1c[nH]c2ccccc12)c1ccc2c(c1)OCO2	STAT1 act 135
C=CCSc1nc2ccccc2n1C(=O)/C=C/c1cc(OC)c(OC)c(OC)c1	STAT1 act 145
Cc1ccc2nc(-c3ccc(NC(=O)COC(=O)c4cncc(Br)c4)cc3)sc2c1	APP 5'UTR act 152.5, STAT1 act 143.6, NF-kB neuron act 6.48
CCCC(=O)c1ccc(N2CCCCCC2)c(F)c1	none
O=c1oc2cc(Br)ccc2n1CSC1=NCCS1	NF-kB neuron act 7.7
CCc1ccc(NC(=O)c2ccccc2SC)cc1	STAT1 act 129.0
CC(CCc1ccccc1)NC(=O)C1CCN(S(=O)(=O)N2CCOCC2)CC1 (stereo not given)	none
CCOC(=O)C1CCN(Cc2ccc(O)c3ncccc23)CC1	NF-kB neuron act 10.1
COc1ccc(C(CC(=O)O)NC(=O)COc2cc(C)ccc2C)cc1OC (stereo not given)	none
Cc1ccc(C(=O)C2=C(O)C(=O)N(Cc3ccccc3)C2c2cccnc2)o1 (stereo not given)	STAT1 blocker 37
CN(C)C(=O)N1CCN(C(=O)N2CCOCC2)CC1	none
O=C(CCl)N=c1sccn1Cc1cccc2ccccc12	STAT1 blocker 92, STAT3 blocker 81
CCOC(=O)Cn1cncc1-c1ccc([N+](=O)[O-])cc1	STAT1 act 129.6
O=C(NCc1ccc2c(c1)OCO2)C(=O)Nc1ccccc1	none
O=C(CSc1nc2cc(Cl)ccc2s1)NC1CCCc2ccccc21 (stereo not given)	none
O=[N+]([O-])c1ccc(N/N=C/c2ccc[nH]2)cc1	NF-kB neuron act 26
Cc1ccc(C)c(OC(=O)c2cncc(Br)c2)c1	none
Clc1cccc(Cl)c1/C=C/c1nc2ccccc2[nH]1	APP 5'UTR act 164, STAT1 act 143, NF-kB neuron act 7.2
Cc1cc(N(CCO)CCO)ccc1N=Nc1cc(F)ccc1F	STAT1 act 133
O=C(O)c1ccccc1/C=N/N1CCN(C2c3ccccc3-c3ccccc32)CC1	none
CCCCOc1ccc2c(c1)C(=O)c1cc(O)ccc1-2	STAT1 act 149 (no result: NF-kB neuron act)
Cc1cc(C)nc(Nc2n[nH]c(C)n2)n1	none
CCC1=NN(C(=O)Cc2ccc([N+](=O)[O-])cc2)C(O)(C(C)(C)C)C1 (stereo not given)	NF-kB neuron act 3.5
Cc1occc1C(=O)Nc1nccs1	none
CC(C)N1C(=O)/C(=C\c2nc3ccccc3c(=O)[nH]2)c2ccccc21	none
O=C(/C=C/Nc1ccc([N+](=O)[O-])cc1)c1ccc(Br)cc1	none
Cc1ccc(N=Nc2c(N)n(-c3ccccc3)[nH]c2=O)cc1	STAT1 act 139, NF-kB neuron act 4.2
COc1ccc(C(C)=O)cc1COC(=O)c1cccnc1SC	NF-kB neuron act 3.9
CCSc1nc(-c2ccc(OC)cc2)cc(-c2ccccc2)c1C#N	none
O=C(COC(=O)C1(c2ccc(F)cc2)CCCC1)N1CCc2ccccc21	none
CCOC(=O)c1cnc(SCC(=O)c2ccc(C)cc2)nc1N	none
O=C(NCc1ccc(F)cc1)c1nc(-c2cccs2)no1	none
CCC(=O)Oc1ccc(C(=O)Nc2ccc3c(c2)OCO3)cc1	APP 5'UTR act 142, STAT1 act 137
COc1ccc(C(=O)c2ccc(N3CCN(C(=O)c4ccc(F)cc4)CC3)c(F)c2)cc1Br	none
CC(/C=N/N1CCN(c2ccccc2)CC1)=C\c1ccccc1	none
COc1ccc(NC(=O)CC23CC4CC(C2)CC(n2nnc(C)n2)(C4)C3)cc1	none
O=C(Nc1cc2c(cc1Cl)OCCCO2)c1ccco1	STAT1 act 146
CCC1C(=O)n2nc(-c3ccccc3)cc2N=C1C (stereo not given)	STAT1 act 137.5
COCCNC(=O)[C@@]1(Cc2ccccc2)C=C[C@@H](C)N1C(C)=O	none
Cc1csc(NC(=O)c2cccn2C)n1	STAT1 act 131.1
CC(=O)Nc1ccc(SCC(=O)c2cc(C)n(Cc3cccs3)c2C)cc1	STAT1 blocker 48, STAT3 blocker 95
CCc1nnc(NS(=O)(=O)c2ccc(N3C(=O)c4ccc(C(=O)O)cc4C3=O)cc2)s1	none
NNC(=O)c1sccc1OCc1ccc(Cl)cc1Cl	none
Cc1cc2nc(-c3ccc(SCC(=O)Nc4ccc5c(c4)OCCO5)nc3)[nH]c2cc1C	APP 5'UTR act 180
Cc1cccc2c1OCC/C2=N\NC(=O)COc1ccccc1Cl	STAT1 act 130
Nc1c(-c2ccccc2)cnn1-c1ccc(C(=O)O)cc1	APP 5'UTR act 138, STAT1 act 133, NF-kB neuron act 5.7
Cc1[nH]c2ccccc2c1C(=O)CSC(=S)N(C)C	STAT1 act 130
CCCOc1ccc(-c2csc(N)n2)cc1[N+](=O)[O-]	STAT1 act 138
Cc1c(Cl)cccc1NC(=S)N1CCC(N(C)CC2CCCO2)CC1 (stereo not given)	none
CCOC(=O)N1CCN(C(=O)/C=C/c2cccc([N+](=O)[O-])c2)CC1	none
CC1CC(C)CN(S(=O)(=O)c2ccccc2[N+](=O)[O-])C1 (stereo not given)	none
COc1ccc(C2=NOC(CN3C(=O)c4ccccc4S3(=O)=O)C2)cc1 (stereo not given)	APP 5'UTR act 137, STAT1 act 148, NF-kB neuron act 5.5
O=c1c2ccccc2ncn1CCOCCOc1ccc([N+](=O)[O-])cc1	STAT1 act 129
